Assay results collected from several papers.
Compare with care: the assays were run in different laboratories.
Target: RAC-alpha serine/threonine-protein kinase (AKT1, Homo sapiens, UniProt P31749)

SMILES	effect on	action	technique	concentration	endpoint	value
CC(C)c1ccc(NC(=O)c2cccs2)c(-c2nc3ccccc3[nH]c2=O)c1	enzyme activity	inhibitor		1 µM	activity vs control	120%
COc1cc2ncnc(Nc3ccc(Oc4ccccc4)cc3C)c2cc1OC	enzyme activity	inhibitor		1 µM	inhibition	0%
Oc1ccc(-c2nc(-c3ccncc3)c(-c3ccc(F)cc3)[nH]2)cc1	cell-free assay			0.5 µM	remaining signal	101%
O=C(Nc1cnn(-c2csc(C(=O)NC3COC3)c2)c1)Nc1c(F)cccc1Cl	enzyme activity	inhibitor		5 µM	remaining activity	105%
CNC(=O)c1ccc(Nc2ncc(C(F)(F)F)c(NCc3nccnc3N(C)S(C)(=O)=O)n2)cc1	cell-free assay		competition with immobilised ligand	0.1 µM	remaining binding	100%
COc1cc(Nc2cnc(C#N)c(O[C@H](C)CN(C)C)n2)ncc1-c1cnn(C)c1	enzyme activity	inhibitor	radiometric	1 µM	remaining activity	98%
CCCS(=O)(=O)Nc1ccc(F)c(C(=O)c2c[nH]c3ncc(-c4ccc(Cl)cc4)cc23)c1F	enzyme activity	inhibitor		1 µM	inhibition	< 20%
CS(=O)(=O)Nc1cccc(-c2csc(NC(=O)CSc3nc4nccnc4c(=O)n3CCc3ccccc3)n2)c1	enzyme activity	inhibitor		10 µM	inhibition	1%
Oc1cccc(-c2nc(N3CCOCC3)c3oc4ncccc4c3n2)c1	enzyme activity	inhibitor		10 µM	remaining activity	78%
CC/C(=N\NC(=O)NCc1cccc(O)c1)c1ccc(O)c(C)c1O	enzyme activity	inhibitor		0.1 µM	inhibition	0.1%
O=C1CCc2cc(Nc3cc(OC4CCOCC4)c([N+](=O)[O-])cc3Cl)ccc2N1	cell-free assay		competition with immobilised ligand	1 µM	remaining binding	98%
Cc1ccc(NC(=O)c2ccc(C)c(C(F)(F)F)c2)cc1C#Cc1nn(C2CCC(O)CC2)c2ncnc(N)c12 (stereo not drawn)	cell-free assay			10 µM	remaining signal	101%
CCCOc1ccc([C@H]2[C@H](C(=O)O)[C@@H](c3ccc4c(c3)OCO4)CN2CC(=O)Nc2c(CC)cccc2CC)cc1	cell-free assay		competition with immobilised ligand	1 µM	remaining binding	97%
CNC(=O)c1cc(Oc2ccc(NC(=O)Nc3ccc(Cl)c(C(F)(F)F)c3)cc2)ccn1	enzyme activity	inhibitor		0.3 µM	inhibition	-6%
Cn1cnc(Br)c1C1=CN(c2ncnc3[nH]cnc23)CCS1	enzyme activity	inhibitor	radiometric	50 nM	inhibition	26.5%
CO[C@H]1CC[C@H](CNc2ccc(S(=O)(=O)NC(=O)c3ccc(N4CCN(CC5=C(c6ccc(Cl)cc6)CC(C)(C)CC5)CC4)cc3Oc3cnc4[nH]ccc4c3)cc2[N+](=O)[O-])CC1	cell-free assay		competition with immobilised ligand	1 µM	remaining binding	72%
Nc1nc(Nc2ccccc2)sc1C(=O)c1c(F)cccc1F	enzyme activity	inhibitor		10 µM	remaining activity	84%
Cc1c(NC(=O)c2cc(C(N)=O)nc3cc(F)ccc23)c(C(F)(F)F)nn1Cc1ccc(C#N)cc1	cell-free assay		competition with immobilised ligand	1 µM	remaining binding	91%
Nc1nc(Nc2ccc(S(N)(=O)=O)cc2)nn1C(=O)c1c(F)cccc1F	cell-free assay			0.5 µM	remaining signal	120%
CN1CC(Oc2cnc(C#N)cc2-c2ccn3nc(NC(=O)C4CC4)cc3c2)C1	enzyme activity	inhibitor		1 µM	inhibition	-4%
CCS(=O)(=O)c1cc2cc(C[C@@](O)(CC(C)(C)c3ccc(F)cc3C(N)=O)C(F)(F)F)[nH]c2cn1	cell-free assay		competition with immobilised ligand	1 µM	remaining binding	86%
